Source: ChEMBL document CHEMBL4184327, “Aromatic-Based Design of Highly Active and Noncalcemic Vitamin D Receptor Agonists” (J Med Chem, 2018)
Activity calls are given as the source filed them. The calls are words filed in the database; no cut-off is given here.

Experiments:
MCF7 [1] = experiment: Antiproliferative activity against 3D culture of human MCF7 cells assessed as cell proliferation at 100 nM after 5 days by DAPI staining-based phase contrast microscopic method; type: functional; conditions: MCF7, 120 h, read-out: Activity
In short: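 Three-dimensional MCF-7 cultures treated 5 days with 10^-7 M in charcoal-treated FCS medium; ethanol vehicle. Phase-contrast photographs taken, sphere diameters traced manually across each sphere and scored as relative units; proliferation given as percentage ± SD of vehicle-treated cells.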

[2] = target: T1, Vitamin D3 receptor (Homo sapiens) (UniProt P11473); experiment: Displacement of fluormone from human full length VDR after 2 hrs by fluorescence polarization assay relative to 1,25D; conditions: concentration not given here
T1 sequence (whole entry): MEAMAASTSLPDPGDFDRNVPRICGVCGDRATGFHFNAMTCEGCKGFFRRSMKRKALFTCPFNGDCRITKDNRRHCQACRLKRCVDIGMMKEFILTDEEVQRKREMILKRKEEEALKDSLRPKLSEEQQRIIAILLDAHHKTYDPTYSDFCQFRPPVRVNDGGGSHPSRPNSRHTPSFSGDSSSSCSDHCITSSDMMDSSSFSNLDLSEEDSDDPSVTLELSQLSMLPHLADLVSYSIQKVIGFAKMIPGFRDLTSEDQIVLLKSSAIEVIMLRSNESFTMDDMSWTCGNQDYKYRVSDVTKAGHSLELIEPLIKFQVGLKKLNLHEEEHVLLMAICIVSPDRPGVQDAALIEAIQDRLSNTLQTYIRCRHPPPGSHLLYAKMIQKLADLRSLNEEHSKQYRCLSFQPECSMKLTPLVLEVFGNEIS
In short: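 Competitive fluorescence polarization VDR binding kit used per manufacturer conditions; compounds tested from 10^-11 to 10^-5 M. IC50 calculated from averaged measurements; activity also expressed as percentage with 1,25D set to 100%.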

Mus musculus [3] = experiment: Hypercalcemic activity in CD1 mouse assessed as serum calcium levels at 0.3 ug/kg, ip administered every other day for 3 weeks measured on […] relative to 1,25D; type: ADME, organism-based; conditions: in vivo, 0.0003 mg/kg, 504 h
In short: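 Mice dosed every other day for 21 days at 0.3 µg/kg, n=5 per group, with vehicle controls; serum calcium reported as mean ± SD.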

SK-OV-3 = experiment: Antiproliferative activity against 2D culture of human SKOV3 cells assessed as cell proliferation at 100 nM after 48 hrs by MTT assay; type: functional; conditions: SK-OV-3, 48 h, read-out: Activity
In short: (§1)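 MTT assay in 2D cultures; cells grown in DMEM with 10% FBS, penicillin/streptomycin, 2 mM L-glutamine at 37 °C in 5% CO2, then treated in charcoal-treated FCS medium for 48 h at 100 nM. Ethanol vehicle controls; proliferation expressed as percentage ± SD of vehicle-treated cells.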

MCF7 [4] = experiment: Antiproliferative activity against 2D culture of human MCF7 cells assessed as cell proliferation at 100 nM after 48 hrs by MTT assay; type: functional; conditions: MCF7, 48 h, read-out: Activity; in short: as §1
HaCaT = experiment: Induction of human HaCaT cell differentiation at 100 nM after 48 hrs; type: functional, cell-based
In short: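 HaCaT keratinocytes treated with 100 nM for 48 hours in charcoal-treated FCS medium, ethanol vehicle control, and differentiation then assessed.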

Vitamin D3 receptor [5] = target: T2, Vitamin D3 receptor (Homo sapiens, UniProt P11473); experiment: Displacement of fluormone from human full length VDR after 2 hrs by fluorescence polarization assay
T2 sequence (P11473 whole entry): T1 sequence (whole entry)

Vitamin D3 receptor [6] = target: T2, Vitamin D3 receptor; experiment: Agonist activity at VDR in human MCF7 cells assessed as increase in transcription of CYP24A1 gene after 24 hrs by luciferase reporter gene assay; type: cell-based
PC-3 = experiment: Antiproliferative activity against 2D culture of human PC3 cells assessed as cell proliferation at 100 nM after 48 hrs by MTT assay; type: functional; conditions: PC-3, 48 h, read-out: Activity; in short: as §1
[7] = target: T1, Vitamin D3 receptor (Homo sapiens); experiment: Agonist activity at VDR in human MCF7 cells assessed as transcription of CYP24A1 gene after 24 hrs by luciferase reporter gene assay relative to 1,25D; type: cell-based
In short: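 Cells transfected with 1 µg pCYP24A1-Luc plasmid (luciferase under a consensus VDRE from the 24-hydroxylase promoter); after 24 h medium replaced with compound at 10^-11 to 10^-6 M. Bioluminescence imaged and total photon counts quantified. EC50 from dose-response curves as concentration raising luciferase activity by 50%; ratio given as analogue EC50 relative to 1,25D.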

[8] = Antiproliferative activity against 2D culture of human HaCaT cells assessed as cell proliferation at 100 nM after 48 hrs by MTT assay; type: cell-based; conditions: HaCaT cells (2D culture), read-out: Activity; in short: as §1
MDA-MB-231 [9] = experiment: Antitumor activity against luciferase expressing human MDA-MB-231 cells xenografted in SCID mouse assessed as increase in mouse survival at 1 ug/kg, ip administered every other day starting from day 10 post tumor implantation to day 60; type: functional, organism-based
In short: (§2)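 SCID mice given subcutaneous MDA-MB-231-luc cells; ten days later (treatment day 0) split into two groups, dosed i.p. at 1 µg/kg in sesame oil, controls sesame oil. Tumor growth followed by in vivo bioluminescence imaging (photon flux) every 7 days until day 28; survival followed to day 60.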

Mus musculus [10] = experiment: Toxicity in CD1 mouse assessed as effect on liver at 0.5 to 5 ug/kg, ip administered every other day for 3 weeks measured on […] by hematoxylin and eosin staining-based assay; type: organism-based; conditions: in vivo, 504 h
Mus musculus [11] = experiment: Toxicity in CD1 mouse assessed as effect on kidney at 0.5 to 5 ug/kg, ip administered every other day for 3 weeks measured on […] by hematoxylin and eosin staining-based assay; type: organism-based; conditions: in vivo, 504 h
MDA-MB-436 [12] = experiment: Cytotoxicity against 3D culture of cancer stem cells derived from human MDA-MB-436 cells assessed as decrease in number of mammospheres at 100 nM after 5 days by DAPI staining-based phase contrast microscopic method; type: functional, cell-based
In short: (§3)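 MDA-MB-436 cells enriched in cancer stem cells grown in a commercial 3D sphere assay per manufacturer's instructions; ethanol or compound (10^-8 or 10^-7 M) added for 5 days. Mammosphere number and diameter quantified from phase-contrast images by manual diameter tracing.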

Mus musculus [13] = experiment: Toxicity in CD1 mouse assessed as body weight loss at 0.5 to 5 ug/kg, ip administered every other day for 3 weeks measured every week during compound dosing; type: organism-based; conditions: in vivo, 504 h
Mus musculus [14] = experiment: Hypercalcemic activity in CD1 mouse serum at 0.5 to 5 ug/kg, ip administered every other day for 3 weeks measured on […]; type: ADME, organism-based; conditions: in vivo, 504 h
MDA-MB-436 [15] = experiment: Cytotoxicity against 3D culture of cancer stem cells derived from human MDA-MB-436 cells assessed as decrease in growth of mammospheres at 100 nM after 5 days by DAPI staining-based phase contrast microscopic method; type: functional, cell-based; in short: as §3
MDA-MB-231 [16] = experiment: Antitumor activity against luciferase expressing human MDA-MB-231 cells xenografted in SCID mouse assessed as tumor growth inhibition at 1 ug/kg, ip administered every other day measured every 7 days […] to day 28 post last dose; type: functional, organism-based; in short: as §2

inhibition [2] [%] | Activity (Mus musculus [3]) [%] | IC50 (Vitamin D3 receptor [5]) [nM] | EC50 (Vitamin D3 receptor [6]) [nM] | Activity [7] [%] | SMILES | growth at 0.1 µM (MCF7 [1]) [%] | growth at 0.1 µM (SK-OV-3) [%] | growth at 0.1 µM (MCF7 [4]) [%] | Activity (HaCaT) | growth at 0.1 µM (PC-3) [%] | viability at 48 h, 0.1 µM [8] [%] | Activity (MDA-MB-231 [9]) | Activity (Mus musculus [10]) | Activity (Mus musculus [11]) | Activity (MDA-MB-436 [12]) | Activity (Mus musculus [13]) | Activity (Mus musculus [14]) | Activity (MDA-MB-436 [15]) | TGI (MDA-MB-231 [16])
7 | 0 | 3.5 to 160 | 29 to 40 | 5 | C=C1/C(=C\C=C(/CCCCCCC)c2cccc(CCCCCC(C)(C)O)c2)C[C@@H](O)C[C@@H]1O | 55 | 83 | 69 | Active | 79 | 71 | – | – | – | – | – | – | – | –
24 | 0 | 4.5 to 11 | 5.6 to 6.2 | 33 | C=C1/C(=C\C=C(/CC)c2cccc(CCCCCC(C)(C)O)c2)C[C@@H](O)C[C@@H]1O | 69 | 78 | 65 | Active | 78 | 68 | Active | Non-Toxic | Non-Toxic | Active | Non-Toxic | Non-Toxic | Active | Active
10 | 41 | 5.6 to 55 | 8.6 to 9.9 | 21 | C=C1/C(=C\C=C(/CCC)c2cccc(CCCCCC(C)(C)O)c2)C[C@@H](O)C[C@@H]1O | 74 | 82 | 69 | Active | 83 | 71 | – | – | – | – | – | – | – | –
12 | 34 | 10 to 18 | 9 to 11 | 19 | C=C1/C(=C\C=C(/CCCC)c2cccc(CCCCCC(C)(C)O)c2)C[C@@H](O)C[C@@H]1O | 84 | 81 | 74 | Active | 84 | 71 | – | – | – | – | – | – | – | –
9 | 0 | 8.3 to 40 | 10 to 13 | 17 | C=C1/C(=C\C=C(/CCCCCC)c2cccc(CCCCCC(C)(C)O)c2)C[C@@H](O)C[C@@H]1O | 79 | 76 | 78 | Active | 80 | 74 | – | – | – | – | – | – | – | –
– | – | – | – | – | C=C1/C(=C\C=C2/CCC[C@]3(C)[C@@H]([C@H](C)CCCC(C)(C)O)CC[C@@H]23)C[C@@H](O)C[C@@H]1O [CALCITRIOL] | 61 | 78 | 66 | Active | 77 | 69 | – | – | – | – | – | – | – | –
